Values after ≈ are worked out from the molar mass of the structure shown.
Experiments:
Format in all cases: functional
Candida albicans [1] = test: Antifungal activity against Candida albicans ATCC 10231 by broth microdilution method
How it was run: (§1)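 CLSI M27-A2 broth microdilution in RPMI 1640 buffered to pH 7.0 with 0.165 M MOPS. Final inoculum 0.5 x 10^3 to 2.5 x 10^3 cells/ml, incubated 35°C for 48 h. Growth read as OD490 with background subtracted. MIC taken as the lowest drug concentration giving 80% growth reduction versus drug-free control. Run in triplicate.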

Candida albicans [2] = test: Antifungal activity against Candida albicans CA1 after 48 hrs by broth microdilution method; conditions: CA1, 48 h
How it was run: as §1, with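 “microdilution of clinical isolates” for “microdilution”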

Candida albicans [3] = test: Antifungal activity against Candida albicans CA2 after 48 hrs by broth microdilution method; conditions: CA2, 48 h
How it was run: as §1, with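 “microdilution of clinical isolates” for “microdilution”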

Candida albicans [4] = test: Antifungal activity against Candida albicans CA3 after 48 hrs by broth microdilution method; conditions: CA3, 48 h
How it was run: as §1, with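 “microdilution of clinical isolates” for “microdilution”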

Candida albicans [5] = test: Antifungal activity against Candida albicans CA4 after 48 hrs by broth microdilution method; conditions: CA4, 48 h
How it was run: as §1, with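 “microdilution of clinical isolates” for “microdilution”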

Candida albicans [6] = test: Antifungal activity against Candida albicans CA127 after 48 hrs by broth microdilution method; conditions: CA127, 48 h
How it was run: as §1, with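 “microdilution of clinical isolates” for “microdilution”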

Candida albicans [7] = test: Antifungal activity against Candida albicans CA132 after 48 hrs by broth microdilution method; conditions: CA132, 48 h
How it was run: as §1, with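 “microdilution of clinical isolates” for “microdilution”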

Candida albicans [8] = test: Antifungal activity against Candida albicans CA10 after 48 hrs by broth microdilution method; conditions: CA10, 48 h
How it was run: as §1, with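 “microdilution of clinical isolates” for “microdilution”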

Candida albicans [9] = test: Antifungal activity against Candida albicans CA135 after 48 hrs by broth microdilution method; conditions: CA135, 48 h
How it was run: as §1, with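 “microdilution of clinical isolates” for “microdilution”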

Candida albicans [10] = test: Antifungal activity against Candida albicans CA137 after 48 hrs by broth microdilution method; conditions: CA137, 48 h
How it was run: as §1, with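 “microdilution of clinical isolates” for “microdilution”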

Candida albicans [11] = test: Antifungal activity against Candida albicans CA138 after 48 hrs by broth microdilution method; conditions: CA138, 48 h
How it was run: as §1, with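 “microdilution of clinical isolates” for “microdilution”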

SMILES	MIC (Candida albicans [1]) [µg/mL]	MIC (Candida albicans [2]) [µg/mL]	MIC (Candida albicans [3]) [µg/mL]	MIC (Candida albicans [4]) [µg/mL]	MIC (Candida albicans [5]) [µg/mL]	MIC (Candida albicans [6]) [µg/mL]	MIC (Candida albicans [7]) [µg/mL]	MIC (Candida albicans [8]) [µg/mL]	MIC (Candida albicans [9]) [µg/mL]	MIC (Candida albicans [10]) [µg/mL]	MIC (Candida albicans [11]) [µg/mL]
OC(Cn1cncn1)(Cn1cncn1)c1ccc(F)cc1F [FLUCONAZOLE]	0.5 (≈ 1.63 µM)	0.25 (≈ 0.816 µM)	0.5 (≈ 1.63 µM)	0.25 (≈ 0.816 µM)	1 (≈ 3.27 µM)	1 (≈ 3.27 µM)	0.5 (≈ 1.63 µM)	256 (≈ 836 µM)	128 (≈ 418 µM)	64 (≈ 209 µM)	128 (≈ 418 µM)
CCC(C)n1ncn(-c2ccc(N3CCN(c4ccc(OCC5COC(Cn6cncn6)(c6ccc(Cl)cc6Cl)O5)cc4)CC3)cc2)c1=O (stereo unspecified) [ITRACONAZOLE]		0.125 (≈ 0.177 µM)	0.125 (≈ 0.177 µM)	0.031 (≈ 0.0439 µM)	0.031 (≈ 0.0439 µM)	0.016 (≈ 0.0227 µM)	0.031 (≈ 0.0439 µM)	128 (≈ 181 µM)	32 (≈ 45.3 µM)	16 (≈ 22.7 µM)	64 (≈ 90.7 µM)

From ChEMBL document CHEMBL1629670, “In vitro activities of retigeric acid B alone and in combination with azole antifungal agents against Candida albicans” (2009)
